The values below come from the EternaBench riboswitch data.

The test system of this data set is MS2 coat protein. The experiment in a line: apparent Kd, MS2 coat protein; higher = weaker binding; RNA-MaP array; FMN 200 µM where present. Put shortly: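 The titrant was SNAP-549-labelled MS2 coat protein, run from 0.7 or 1.5 nM in doubling steps to 3 µM. It was applied to designs transcribed by stalled E. coli RNA polymerase on Illumina sequencing-chip clusters, without ligand first and then with constant ligand, in 100 mM Tris-HCl pH 7.5, 80 mM KCl, 4 mM MgCl2, BSA, DTT, yeast tRNA and Tween-20. The apparent Kd is the median of filtered per-cluster binding-curve fits, with green signal normalised to red-channel RNA signal and control-cluster median Fmax.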

[1] abbreviates: designed as: ON switch for flavin mononucleotide, no ligand.
The mark [2] stands for this setting: ligand present: flavin mononucleotide, designed as: ON switch for flavin mononucleotide.
The mark [3] stands for this setting: designed as: OFF switch for flavin mononucleotide, no ligand.
Setting [4] is: ligand present: flavin mononucleotide, designed as: OFF switch for flavin mononucleotide.

Take “AGUCCGGAACAGAAGGACAUGAGGAUCACCCAUGUAGGAUAUGUUGUGCGGCGUUAGGGAGGUGCCUGCGUGUGGGCGGAUCUC”: the “apparent Kd” value is 14.1 nM under setting [1] and 6.56 nM under setting [2].

Consider “AUCAGCUCGUCAGGAUAUACGUCACUGCGUCAGCAGUAUGGUAAGAUCACAUGAGGAUCACCCAUGUAGAAGGGACGAGCUGAU”, for which the “apparent Kd” value reads like this: under setting [3], 62.2 nM; under setting [4], 663 nM.

Turning to “UGUCGGAGCAGAGGAUAUUACAUGAGGAUCACCCAUGUAUGAACCAAUAGCUGGGAACAGCAAUGUAAGAAGGCUGCUCCGACA”, the “apparent Kd” value runs as follows: under setting [3], 18.6 nM; under setting [4], 201 nM.

Consider “GUAGCAUUCUGAGGAUAUUCAUACCGGAAACGGACAUGAGGAUCACCCAUGUGGCGAAAGCCUUGGGAGAAGGCAGUAUGCUAC”, for which the “apparent Kd” value amounted to 740 nM under setting [1] and 27.4 nM under setting [2].

For “AUAGUCGGGAGAUAAACUCGUGCGGUAGAAGGGUGAUACUGGACAUGAGGAUCACCCAUGUGCACACAGGAUAUGCCCGCGAGC”, the “apparent Kd” value under setting [1] amounted to 83.6 nM and the “apparent Kd” value under setting [2] is 24.3 nM.

Take “GGUAGAAACAUUAACAUGAGGAUCACCCAUGUCAAAAGAAAUGAGGAUAUCGUAUACAAUGUAUAUGAGAAGGCAUGGUCUACC”: the “apparent Kd” value runs as follows: under setting [1], 7.78 nM; under setting [2], 5.77 nM.

Take “GAUAUGGGAGGAUAUGCAUAGAUAAAGAAACAUGUUCAACCACAUGAGGAUCACCCAUGUAGAAGGCCCAUAUC”: the “apparent Kd” value by setting is: under setting [3], 31.9 nM; under setting [4], 147 nM.

With “GCCAUCGCAUGAGGAUAUGCUCCCGUUUCGGGAGCAGAAGGCAUGCCAUAAGACAUGAGGAUCACCCAUGUAGUUAAGAUGGCA”, the “apparent Kd” value is, setting by setting: under setting [1], 5.71 nM; under setting [2], 5.75 nM.

Consider “AAUAAACUCACAGGAUAUAGCAUAGGUCGCCUGAACUUACAGGCGACUAUGCUAGAAGGGUGACCACAUGAGGAUCACCCAUGU”, for which the “apparent Kd” value is, setting by setting: under setting [1], 847 nM; under setting [2], 168 nM.

For the sequence “CUUAUGUGAGGAUAUCAGUAGUAAAAAAAUAAAAUUACUACUGAGAAGGCACAUGAGGAUCACCCAUGUUCCUC”, the “apparent Kd” value is 115 nM under setting [3] and 429 nM under setting [4].

On to “AAAAGCAGAGGAUAUACAUAAUUAUGACGAAAGUCAUAAAAACAUGAGGAUCACCCAUGUAGAAGGCUGCAAAA”, for which the “apparent Kd” value runs as follows: under setting [3], 24.4 nM; under setting [4], 34.1 nM.

With “AUCAGCUCGUCAGGAUAUACGUCACUGCGUCAGCAGUGUGGUUAGAUCACAUGAGGAUCACCCAUGUAGAAGGGACGAGCUGAU”, the “apparent Kd” value runs as follows: under setting [3], 23.4 nM; under setting [4], 458 nM.

Consider “GUUAGACAUGAGGAUCACCCAUGUGAGGAUAUGAUGCGAAUAAAGAAUGAAGUAAGCAUCAGAAGGCACAUAUG”, for which the “apparent Kd” value is, setting by setting: under setting [3], 267 nM; under setting [4], 381 nM.

With “GCAGCGUAUGUAGGAUAUCGGUCAGUUUCUGAUCGAGAAGGACAUGAGGAUCACCCAUGUAAAAUACCGACUUUGUCGGGCUGC”, the “apparent Kd” value under setting [3] was found to be 6.43 nM and the “apparent Kd” value under setting [4] was 8.11 nM.

On to “AAUUACAUGUAGAAGGUACUUAAUUAAGUGUUGUAAGGAUAUACCAAUUUAUUAGAUUUAAAGAUACAUGAGGAUCACCCAUGU”, for which the “apparent Kd” value reads like this: under setting [1], 12.1 nM; under setting [2], 9.76 nM.

On to “ACUGGUCGAGGAUAUACAUGAGGAUCACCCAUGUGAUUAGCAGUCCUCGGACUGCAAUGUAGAAGGCGACCAGU”, for which the “apparent Kd” value under setting [3] was 370 nM and the “apparent Kd” value under setting [4] worked out at 842 nM.

Turning to “AAUUUACAGACAGGAUAUACAUGAGGAUCACCCAUGUAAUCAUAUGAUAUUUUUUUUGUAUGAGUGUAGAAGGGUCAAAUAAAA”, the “apparent Kd” value is, setting by setting: under setting [3], 13.5 nM; under setting [4], 10.6 nM.

“AGAUGACAAAGUCAUCUCUGACGGACAUGAGGAUCACCCAUGUAGGAUAUGCUACUCAAAGAGUAGCAGAAGGACAUGUGUCUU”: the “apparent Kd” value is, setting by setting: under setting [3], 33.5 nM; under setting [4], 173 nM.

For “AAAGAAAAACUAGAGGAUAUCCGAGUGGUAACAUGAGGAUCACCCAUGUGAUGAAAGGAACAUGAGGAGAAGGCUAGAAGAAAAA”, the “apparent Kd” value was 21.7 nM under setting [1] and 8.11 nM under setting [2].

In the case of “UGAUCGAGAGAUCUUAGAUUCUGCAAGGAUAUGCAGGAGUUGCGCUUUACAUGAGGAUCACCCAUGUAGAAGGUGUAGAGUCUA”, the “apparent Kd” value runs as follows: under setting [3], 6.62 nM; under setting [4], 8.08 nM.

Consider “GAGAAGUCAGGAUAUGCAUGGCGGGACUUGCGUCGUGGCGUGCAGAAGGGACAUGAGGAUCACCCAUGUAAAGA”, for which the “apparent Kd” value was 53 nM under setting [3] and 49 nM under setting [4].

Turning to “GUGAGGUAAGGAUAUAGUAGUGAAGGUAAAAUAUGAGAAUGCUAGAAGGUACAUGAGGAUCACCCAUGUUAGGG”, the “apparent Kd” value was 211 nM under setting [3] and 203 nM under setting [4].

Regarding “AGUAGAUCAGGAUAUACGUGAAAGGUCAAAGUGUCACUACUACAUGAGGAUCACCCAUGUAGAAGGGAUCUACA”, the “apparent Kd” value under setting [3] turned out to be 16.4 nM and the “apparent Kd” value under setting [4] worked out at 29.3 nM.

Regarding “CCUCCCUGAGGAUAUCCACCCUCAUACAUGAGGAUCACCCAUGUUCAACCCUGGGUUCCCGGAGAAGGCAGUUUUC”, the “apparent Kd” value under setting [3] was 97.2 nM and the “apparent Kd” value under setting [4] was determined as 102 nM.

In the case of “GACAUGAGGAUCACCCAUGUCCCUCCAGAAGGCUGGCGCGCGAAACCGAUCUCGGUUCCGGGCACAGAGGAUAUGGGCGGUUGG”, the “apparent Kd” value amounted to 198 nM under setting [1] and 26.1 nM under setting [2].

Regarding “AUCAGCUCGUCAGGAUAUACGUCACUGCGUAAGCAGUGUGGUAAGAUCACAUGAGGAUCACCCAUGUAGAAGGGACGAGCUGAU”, the “apparent Kd” value by setting is: under setting [3], 12.9 nM; under setting [4], 288 nM.

On to “AUUAUUAUAUUAUACAUGAGGAUCACCCAUGUUAUAAGUCAUGAGGAUAUGGUUUUGUAGAUUUUCCAGAAGGCAUUUAACUUA”, for which the “apparent Kd” value under setting [1] amounted to 13.3 nM and the “apparent Kd” value under setting [2] was found to be 7.8 nM.

On to “CUCAAACAUGAGGAUCACCCAUGUGUUGUCAUGGGAGGAUAUCUAAGUUCGUUGUAUUCGGGAGAAGGCCUAUGUC”, for which the “apparent Kd” value reads like this: under setting [1], 258 nM; under setting [2], 55.1 nM.

On to “UUGUUAUGUGUAGGAUAUGCAUAUUAUUAUUAUGCAGAAGGACAUGAGGAUCACCCAUGUGUAUUGUUAUUAUAUAUUAUAUAU”, for which the “apparent Kd” value is, setting by setting: under setting [3], 22.8 nM; under setting [4], 30.5 nM.

Regarding “UUGGACGUCGUAGGAUAUGUAGGAUAUUCCUACAUGAGGAUCACCCAUGUUGACAUGGAAGAAGGACAGAAGUACGAUGUCCAU”, the “apparent Kd” value under setting [2] came to 5.6 nM.

In the case of “GCGUCAGAAUUAAUUGUGACAGGCAGAAGGCUAUAUCUUAUGUCAGACAUGAGGAUCACCCAUGUAGAGGAUAUGCAGUUACAC”, the “apparent Kd” value is 10.6 nM under setting [3] and 17.9 nM under setting [4].

With “ACACAGGGAGGAUAUACAUGAGGAUCACCCAUGUAGAGUGGAUUGGGAUUGCUAUCAAGUAGAAGGCUUUAGUG”, the “apparent Kd” value was determined as 56.1 nM under setting [3] and 122 nM under setting [4].

On to “GGCAGUCCGACACAGGAUAUGGGUAACGAAACAUGAGGAUCACCCAUGUGGAAACAUCGGGUUGCCUAGAAGGGUGGAAAGAUUG”, for which the “apparent Kd” value was determined as 117 nM under setting [1] and 32.1 nM under setting [2].

Take “UAUAAAUUAAAAGGAUAUUCAUACCGGAAACGGACAUGAGGAUCACCCAUGUGGCGAAAGCCUUGGGAGAAGGUAUUAAAUAAU”: the “apparent Kd” value under setting [1] came to 268 nM and the “apparent Kd” value under setting [2] is 263 nM.

With “CUUUUGGCAGGAUAUGCUUUUUUUGACAUGAGGAUCACCCAUGUGAUGCAUUUUGGGUUUGCAGAAGGGCCUGAGU”, the “apparent Kd” value is 63.5 nM under setting [3] and 87.5 nM under setting [4].

For “UAAAAGCAAGGAUAUACAUGAGGAUCACCCAUGUGAGGCUAAGUCUGCCAUGGCUCAGGUAGAAGGUGCGUCGA”, the “apparent Kd” value is, setting by setting: under setting [3], 51.3 nM; under setting [4], 241 nM.

For the sequence “AGUGUCAUCGAGAAGGCCUCAACAUGAGGAUCACCCAUGUUGCAAAAUGGGAGGAUAUCGCGCAAAAAGCUACGUUUCGUAGCA”, the “apparent Kd” value stood at 43.1 nM under setting [1] and 6.96 nM under setting [2].

As to “AAGUAUGGAGGAUAUACAUGGAUAUACAUUCAUGUGGACCUACAUGAGGAUCACCCAUGUAGAAGGCCAUAAUA”, the “apparent Kd” value under setting [3] amounted to 30.7 nM and the “apparent Kd” value under setting [4] was determined as 16.6 nM.

In the case of “AAAUAGCUAGAGGAUAUCGGAUAGGAUUUACUACGAGAAGGUUAGACAUGAGGAUCACCCAUGUUCUGUUGGGA”, the “apparent Kd” value reads like this: under setting [3], 41.5 nM; under setting [4], 39.2 nM.

Turning to “CCCUAGAUCCGAGGAUAUACAAUCCGGAAACGGUACAUGAGGAUCACCCAUGUAGAAGGCGGAUCUACAGGUACUAAAGUACCC”, the “apparent Kd” value is, setting by setting: under setting [3], 7.3 nM; under setting [4], 9.22 nM.

For the sequence “UAAAGUUAAGGAGGAUAUUACAUGAGGAUCACCCAUGUAAUGGGCUCGGUGUAAGAAGGCCUUGAGUCGAAGUUUCGGAUGAGG”, the “apparent Kd” value was determined as 9.55 nM under setting [3] and 21.4 nM under setting [4].

As for “AUCGCUCAGCAGAAGGGACUGACAUGAGGAUCACCCAUGUCUUUUAUGGUCAGGAUAUGUUGCCGAACCACGAAAAGUGGGUGC”, the “apparent Kd” value reads like this: under setting [1], 25.7 nM; under setting [2], 9.27 nM.

Regarding “GGUACUCAAAGAGUACUUGGUCGAACAUGAGGAUCACCCAUGUAGGAUAUGCGAAGCAAGAAGUAGCAGAAGGACAUGUGCAGC”, the “apparent Kd” value is 14.8 nM under setting [3] and 43.7 nM under setting [4].

Regarding “GUAGCAUGCAGCGAGGAUAUUCAUAUUAAAACAUGAGGAUCACCCAUGUAGGCCAAAAGGCCUUGGGAGAAGGCGCACAUGCUAC”, the “apparent Kd” value under setting [1] is 777 nM and the “apparent Kd” value under setting [2] came to 43.2 nM.

In the case of “AUCAGCUCGUCAGGAUAUACCUCACUGCGUCAGCAGUGUGGUAAGAUCACAUGAGGAUCACCCAUGUAGAAGGGACGAGCUGAU”, the “apparent Kd” value is, setting by setting: under setting [3], 6.44 nM; under setting [4], 6.19 nM.

Turning to “UGUCGGAGCAGAGGAUAUUACAUGAGGAUCACCCAUGUAUGAACCAAUAGCUGGAAACAGCAAUGUAAGAAGGCGGCUCCGACA”, the “apparent Kd” value by setting is: under setting [3], 5.18 nM; under setting [4], 9.07 nM.

With “UAUUUACAUGAGGAUCACCCAUGUCAGGAUAUGCGUCUAUCGUCGAAAGACGAUAGUUGCAGAAGGGACAAUAU”, the “apparent Kd” value was 62.8 nM under setting [3] and 123 nM under setting [4].

As for “UUUAUUAACAAGAAGGCAUACAUGAGGAUCACCCAUGUUCUACAUGGAUAAUGAGGAUAUUGCUAAUACAUGAGGAUCACCCAU”, the “apparent Kd” value under setting [3] was found to be 50.6 nM and the “apparent Kd” value under setting [4] worked out at 53 nM.
